The values below come from ChEMBL document CHEMBL4382218, “Design, synthesis and antifungal evaluation of borrelidin derivatives” (Bioorg Med Chem, 2018).

≈ marks a conversion by molar mass, not a printed value. Calls of active or inactive are those of the source. No cut-off for these calls is given here.

Data set [1] relates to Candida albicans. Nature of the data set: Antifungal activity against Candida albicans ATCC MYA-2876 at 100 ug/ml after 48 hrs by micro broth dilution method. The class given is functional, organism-based. Summed up:
(§1)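 Broth microdilution in RPMI-1640 (NaHCO3, MOPS, pH 7.0). Compounds are dissolved in DMSO and serially diluted 2-fold to eight concentrations, with stocks of […]. Fungal inocula are 2 × 10³ cfu/mL. Plates are incubated 48 h at 28 °C. The MIC is the lowest concentration with no turbidity, and the highest concentration tested is 100 μg/mL.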
On the technique in general: In broth dilution the organism is exposed to a series of concentrations in liquid medium.

The subject of data set [2] is Aspergillus fumigatus. The data set is described as follows: Antifungal activity against Aspergillus fumigatus CCTCC AF 93048 after 48 hrs by micro broth dilution method. It counts as functional. The note with it: CCTCC AF 93048, 48 h. In short, it runs like this: as §1
A short description of data set [3]: Selectivity index, ratio of IC50 for HEK293T cells to MIC for Candida parapsilosis ATCC 22019. The class given is toxicity. The note with it: human, read-out: Selectivity Index.
For data set [4], the system named is HEK-293T. The data set is described as follows: Cytotoxicity against HEK293T cells assessed as growth inhibition after 48 hrs by MTT assay. The class given is cell-based. The note with it: Homo sapiens. Summed up: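 293T cells are grown in DMEM with 10% FBS, L-glutamine and penicillin/streptomycin at 37 °C in 5% CO₂. Cells are seeded at 7 × 10³ per well and exposed to six concentrations (0.33-100.0 μM) for 48 h. MTT is then added for 4 h, formazan is dissolved in DMSO and read at 570 nm. IC50 comes from non-linear regression, n = 3 independent experiments.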
Background: Tetrazolium dyes change colour on reduction, which living cells bring about.

For data set [5], the system named is Candida parapsilosis. The data set is described as follows: Antifungal activity against Candida parapsilosis ATCC 22019 at 100 ug/ml after 48 hrs by micro broth dilution method. It counts as functional, organism-based. In short, it runs like this:
as §1

The nature of data set [6]: Selectivity index, ratio of IC50 for HEK293T cells to MIC for Aspergillus fumigatus CCTCC AF 93048. The class given is toxicity. The note with it: human, read-out: Selectivity Index.
The nature of data set [7]: Selectivity index, ratio of IC50 for HEK293T cells to MIC for Candida albicans ATCC MYA-2876. The class given is toxicity. The note with it: human, read-out: Selectivity Index.
The test system of data set [8] is Candida parapsilosis. The data set is described as follows: Antifungal activity against Candida parapsilosis ATCC 22019 after 48 hrs by micro broth dilution method. The note with it: Lodderomyces parapsilosis, ATCC 22019, 48 h. The class given is functional. Summed up: as §1
In data set [9] the test system is Candida albicans. The data set is described as follows: Antifungal activity against Candida albicans ATCC MYA-2876 after 48 hrs by micro broth dilution method. It counts as functional. The note with it: ATCC MYA-2876, 48 h. In short, it runs like this:
as §1

Data set [10] deals with Aspergillus fumigatus. The data set is described as follows: Antifungal activity against Aspergillus fumigatus CCTCC AF 93048 at 100 ug/ml after 48 hrs by micro broth dilution method. The class given is functional, organism-based. In short, it runs like this:
as §1

Usually MIC stands for the lowest concentration found to suppress growth. A high value points to a need for much substance. For orientation: IC50 means the concentration that inhibits the measured activity by half.

As to `C[C@@H]1C[C@H](C)C[C@H](C)[C@@H](O)CC(=O)O[C@H]([C@@H]2CCC[C@H]2C(=O)OCCN2CCN(CC3CCCCC3)CC2)C/C=C/C=C(/C#N)[C@H](O)[C@@H](C)C1`, the outcome in data set [1] and in data set [5] was inactive. For the same molecule, in [2], the MIC came out at 25 µg/mL (≈ 35.8 µM). Moreover, the figures for the selectivity ratio in data set [3], in [6] and in data set [7] were below 0.23, 0.92 and below 0.23, respectively. In data set [4], the IC50 was 23 µg/mL (≈ 33 µM).
As for `C[C@@H]1C[C@H](C)C[C@H](C)[C@@H](O)CC(=O)O[C@H]([C@@H]2CCC[C@H]2C(=O)OCCN2CCCC2)C/C=C/C=C(/C#N)[C@H](O)[C@@H](C)C1`, the MIC in data set [8] came out at 12.5 µg/mL (≈ 21.3 µM); in data set [2] it was 50 µg/mL (≈ 85.2 µM); in data set [9] it was 50 µg/mL (≈ 85.2 µM). Further, the selectivity ratio in data set [3] was found to be 2.81; in [6] it was 0.71; in data set [7], 0.71. In addition, in data set [4], the half-inhibitory concentration (IC50) turned out to be 35.2 µg/mL (≈ 60 µM).
On to `C[C@@H]1C[C@H](C)C[C@H](C)[C@@H](O)CC(=O)O[C@H]([C@@H]2CCC[C@H]2C(=O)OCCN2CCN(CC3CC3)CC2)C/C=C/C=C(/C#N)[C@H](O)[C@@H](C)C1`, for which the outcome in data set [1] and in data set [5] was inactive. In addition, the minimum inhibitory concentration (MIC) in [2] amounted to 50 µg/mL (≈ 76.2 µM). Also, the figures for the selectivity ratio in data set [3], in data set [6] and in data set [7] were below 0.17, 0.34 and below 0.17, respectively. In [4], the half-maximal inhibitory concentration (IC50) amounted to 17 µg/mL (≈ 26 µM).
`C[C@@H]1C[C@H](C)C[C@H](C)[C@@H](O)CC(=O)O[C@H]([C@@H]2CCC[C@H]2C(=O)OCCn2ccnc2)C/C=C/C=C(/C#N)[C@H](O)[C@@H](C)C1`: in data set [2], the MIC worked out at 25 µg/mL (≈ 42.8 µM). For the same molecule, the figures for the selectivity ratio in data set [3], in [6] and in data set [7] were below 0.18, 0.72 and below 0.18, respectively. Also, in data set [4], the IC50 was determined as 18.1 µg/mL (≈ 31 µM).
In the case of `C[C@@H]1C[C@H](C)C[C@H](C)[C@@H](O)CC(=O)O[C@H]([C@@H]2CCC[C@H]2C(=O)OCCN2CCN(CCC3OCCO3)CC2)C/C=C/C=C(/C#N)[C@H](O)[C@@H](C)C1`, the result in data set [1] and in data set [5] was inactive. Further, in [2], the MIC was 12.5 µg/mL (≈ 17.8 µM). Moreover, the selectivity ratio in data set [3] was below 0.7; in [6], above 5.61; in [7], below 0.7. In [4], the IC50 is above 70.1 µg/mL.
Take `C[C@@H]1C[C@H](C)C[C@H](C)[C@@H](O)CC(=O)O[C@H]([C@@H]2CCC[C@H]2C(=O)OCCN(C)C)C/C=C/C=C(/C#N)[C@H](O)[C@@H](C)C1`: the MIC in data set [8] and in data set [9] was 100 µg/mL (≈ 178 µM) in each case. Besides, the selectivity ratio in data set [3] is 0.39; in data set [6], below 0.39; in data set [7] it was 0.39. Moreover, the half-inhibitory concentration (IC50) in data set [4] came out at 39.2 µg/mL (≈ 70 µM). Further, in data set [10], the outcome was inactive.
As to `C[C@@H]1C[C@H](C)C[C@H](C)[C@@H](O)CC(=O)O[C@H]([C@@H]2CCC[C@H]2C(=O)OCCN2CCN(C)CC2)C/C=C/C=C(/C#N)[C@H](O)[C@@H](C)C1`, the MIC in data set [8] was determined as 25 µg/mL (≈ 40.6 µM); in data set [2], 50 µg/mL (≈ 81.2 µM); in [9], 100 µg/mL (≈ 162 µM). Besides, the selectivity ratio in data set [3] stood at 2.34; in data set [6], 1.17; in data set [7], 0.58. Further, the IC50 in [4] was 58.5 µg/mL (≈ 94.9 µM).
With `C=CCN1CCN(CCOC(=O)[C@@H]2CCC[C@H]2[C@@H]2C/C=C/C=C(/C#N)[C@H](O)[C@@H](C)C[C@H](C)C[C@H](C)C[C@H](C)[C@@H](O)CC(=O)O2)CC1`, the outcome in data set [1] and in [5] was inactive. Also, the MIC in [2] is 12.5 µg/mL (≈ 19.5 µM). Also, the selectivity ratio is below 0.22 in [3], 1.76 in data set [6] and below 0.22 in data set [7]. In addition, the 50% inhibitory concentration (IC50) in data set [4] was 22 µg/mL (≈ 34.3 µM).
In turn, `C[C@@H]1C[C@H](C)C[C@H](C)[C@@H](O)CC(=O)O[C@H]([C@@H]2CCC[C@H]2C(=O)O)C/C=C/C=C(/C#N)[C@H](O)[C@@H](C)C1` [BORRELIDIN] returned a minimum inhibitory concentration (MIC) in data set [8] of 50 µg/mL (≈ 102 µM). Besides, the result in [1] and in [10] was inactive. The selectivity ratio is 0.28 in data set [3], below 0.14 in data set [6] and below 0.14 in data set [7]. Also, in data set [4], the IC50 was 14 µg/mL (≈ 28.5 µM).
Consider `C[C@@H]1C[C@H](C)C[C@H](C)[C@@H](O)CC(=O)O[C@H]([C@@H]2CCC[C@H]2C(=O)OCCN2CCN(C(=O)OCc3ccccc3)CC2)C/C=C/C=C(/C#N)[C@H](O)[C@@H](C)C1`, for which the result in data set [1], in data set [5] and in data set [10] was inactive.
On to `CC(=O)N1CCN(CCOC(=O)[C@@H]2CCC[C@H]2[C@@H]2C/C=C/C=C(/C#N)[C@H](O)[C@@H](C)C[C@H](C)C[C@H](C)C[C@H](C)[C@@H](O)CC(=O)O2)CC1`, for which the outcome in [1], in data set [5] and in data set [10] was inactive.
As to `C[C@@H]1C[C@H](C)C[C@H](C)[C@@H](O)CC(=O)O[C@H]([C@@H]2CCC[C@H]2C(=O)N2CCN(C)CC2)C/C=C/C=C(/C#N)[C@H](O)[C@@H](C)C1`, the outcome in [1], in [5] and in data set [10] was inactive.
As for `C[C@@H]1C[C@H](C)C[C@H](C)[C@@H](O)CC(=O)O[C@H]([C@@H]2CCC[C@H]2C(=O)OCCN2CCCCC2)C/C=C/C=C(/C#N)[C@H](O)[C@@H](C)C1`, the MIC in [8] came to 100 µg/mL (≈ 166 µM); in data set [2], 50 µg/mL (≈ 83.2 µM); in data set [9], 100 µg/mL (≈ 166 µM). Further, the selectivity ratio in [3] is 0.28; in [6] it was 0.55; in data set [7] it was 0.28. Besides, in [4], the IC50 turned out to be 27.6 µg/mL (≈ 46 µM).
Turning to `COC(=O)[C@@H](Cc1cnc[nH]1)NC(=O)[C@@H]1CCC[C@H]1[C@@H]1C/C=C/C=C(/C#N)[C@H](O)[C@@H](C)C[C@H](C)C[C@H](C)C[C@H](C)[C@@H](O)CC(=O)O1`, the outcome in data set [1], in data set [5] and in [10] was inactive.
`C[C@@H]1C[C@H](C)C[C@H](C)[C@@H](O)CC(=O)O[C@H]([C@@H]2CCC[C@H]2C(=O)O)C/C=C/C=C(/C(N)=O)[C@H](O)[C@@H](C)C1`: the MIC in data set [8], in data set [2] and in [9] was above 100 µg/mL throughout. Moreover, the outcome in data set [1], in data set [5] and in [10] was inactive.
Regarding `C[C@@H]1C[C@H](C)C[C@H](C)[C@@H](O)CC(=O)O[C@H]([C@@H]2CCC[C@H]2C(=O)OCCN2CCOCC2)C/C=C/C=C(/C#N)[C@H](O)[C@@H](C)C1`, the minimum inhibitory concentration (MIC) in [8] and in data set [9] was 100 µg/mL (≈ 166 µM) throughout. The selectivity ratio was 0.28 in data set [3], below 0.28 in data set [6] and 0.28 in [7]. The IC50 in data set [4] came out at 28 µg/mL (≈ 46.5 µM). Moreover, the result in [10] was inactive.
For the molecule `C[C@@H]1C[C@H](C)C[C@H](C)[C@@H](O)CC(=O)O[C@H]([C@@H]2CCC[C@H]2C(=O)N2CCCCC2)C/C=C/C=C(/C#N)[C@H](O)[C@@H](C)C1`, the result in data set [1], in data set [5] and in data set [10] was inactive.
For `C[C@@H]1[C@H](O)[C@@H](C)/C=C/C=C/C=C/C=C/C=C/C=C/C=C/[C@H](O[C@@H]2O[C@H](C)[C@@H](O)[C@H](N)[C@@H]2O)C[C@@H]2O[C@](O)(C[C@@H](O)C[C@@H](O)[C@H](O)CC[C@@H](O)C[C@@H](O)CC(=O)O[C@H]1C)C[C@H](O)[C@H]2C(=O)O` [AMPHOTERICIN B], the MIC amounted to 1 µg/mL (≈ 1.08 µM) in data set [8], 2 µg/mL (≈ 2.16 µM) in [2] and 2 µg/mL (≈ 2.16 µM) in data set [9].
Regarding `C[C@@H]1C[C@H](C)C[C@H](C)[C@@H](O)CC(=O)O[C@H]([C@@H]2CCC[C@H]2C(=O)NCCc2ccccn2)C/C=C/C=C(/C#N)[C@H](O)[C@@H](C)C1`, the outcome in data set [1], in data set [5] and in [10] was inactive.
